Structures are written as SMILES. Values after ≈ are worked out from the molar mass of the structure shown. Active and inactive are the calls of the source. The calls are words filed in the database; no cut-off is given here.

The target in data set [1] is T1, Chemoattractant receptor-homologous molecule expressed on Th2 cells (Cavia porcellus) (UniProt Q56D28).
T1 sequence (whole entry): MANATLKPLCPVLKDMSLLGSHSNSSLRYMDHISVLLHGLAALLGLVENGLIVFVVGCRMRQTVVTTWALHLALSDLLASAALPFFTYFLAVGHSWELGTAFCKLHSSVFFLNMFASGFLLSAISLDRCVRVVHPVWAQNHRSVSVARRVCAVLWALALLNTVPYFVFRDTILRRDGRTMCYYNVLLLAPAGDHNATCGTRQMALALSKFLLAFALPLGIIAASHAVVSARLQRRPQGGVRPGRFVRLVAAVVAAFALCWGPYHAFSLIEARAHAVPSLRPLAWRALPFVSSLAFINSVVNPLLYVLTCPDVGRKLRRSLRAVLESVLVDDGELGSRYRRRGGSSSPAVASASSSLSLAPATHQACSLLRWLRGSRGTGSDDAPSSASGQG
The data set can be described thus: Antagonist activity at guinea pig CRTH2 receptor assessed as inhibition of calcium flux by cell-based FLIPR assay. It counts as functional.

Data set [2] can be described thus: n-octanol-KH2PO4-Na2HPO4 buffer partition coefficient, log D of the compound at pH 7.4 by shake flask method. It counts as physicochemical.
A short description of data set [3]: Intrinsic clearance in human liver microsomes measured per mg of protein at 1 uM by LC/MS-MS analysis. It counts as ADME, Microsome. As to conditions: read-out: CLH. For orientation: Microsomes from liver hold many membrane-bound enzymes, among them those of drug oxidation.
The nature of data set [4]: Intrinsic clearance in rat hepatocytes measured per 10^6 cells at 1 uM by LC/MS-MS analysis. As to conditions: read-out: CLH. It counts as ADME, cell-based, Hepatocyte.
The nature of data set [5]: Intrinsic clearance in rat liver microsomes measured per mg of protein at 1 uM by LC/MS-MS analysis. The following applies: read-out: CLH. It counts as ADME, Microsome.
In data set [6] the target is T2, Prostaglandin D2 receptor 2 (Homo sapiens, UniProt Q9Y5Y4).
T2 sequence (Q9Y5Y4 whole entry): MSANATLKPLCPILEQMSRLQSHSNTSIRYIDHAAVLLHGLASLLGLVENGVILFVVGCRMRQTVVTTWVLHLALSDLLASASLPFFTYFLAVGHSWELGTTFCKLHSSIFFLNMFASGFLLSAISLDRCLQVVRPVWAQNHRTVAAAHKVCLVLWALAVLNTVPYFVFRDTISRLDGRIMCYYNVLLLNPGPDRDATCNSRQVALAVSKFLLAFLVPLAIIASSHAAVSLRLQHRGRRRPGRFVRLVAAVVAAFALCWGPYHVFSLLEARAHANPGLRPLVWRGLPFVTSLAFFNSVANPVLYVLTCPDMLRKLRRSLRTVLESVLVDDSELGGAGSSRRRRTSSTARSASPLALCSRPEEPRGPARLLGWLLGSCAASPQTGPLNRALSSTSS
Briefly: Antagonist activity at CRTH2 receptor in human eosinophils assessed as inhibition of PGD2-induced cell shape change incubated for 10 mins prior to PGD2 induction measured after 5 mins by FACS flow cytometric analysis in presence of human plasma. For orientation: In flow cytometry, cells or beads pass a laser one at a time.

Data set [7] can be described thus: Elimination half life in human plasma at 1 mM by HR-LC-MS analysis. As to conditions: read-out: beta t1/2. It counts as ADME, cell-free.
Data set [8] has as its system Rattus norvegicus. The data set can be described thus: AUC(0 to last) in Wistar rat at 1 mg/kg, iv and 10 mg/kg, po. It counts as ADME, organism-based, Plasma. As to conditions: in vivo. In outline: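 Male Wistar rats, three animals per experiment, given iv (0.2, 1 or 2 mg/kg) and po (2 or 10 mg/kg) doses as solutions; AUC0-last, plasma clearance, half-life and oral bioavailability derived.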

A short description of data set [9]: Half life in simulated gastric fluid at 2 uM by LC-MS analysis. It counts as physicochemical. Put shortly:
(§1)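 Compounds were incubated in simulated gastric fluid for 1 h or simulated intestinal fluid for 4 h. Unchanged parent was quantified by LC-MS.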

The nature of data set [10]: Elimination half life in Sprague-Dawley rat plasma at 1 mM by HR-LC-MS analysis. It counts as ADME, cell-free. As to conditions: read-out: beta t1/2.
In data set [11] the target is Cytochrome P450 2C9 (Homo sapiens, UniProt P11712). Briefly: Inhibition of CYP2C9 in human liver microsomes assessed as diclofenac 4'-hydroxylation by LC-MS/MS analysis. It counts as ADME, Microsome.
Sequence of Cytochrome P450 2C9 (P11712 whole entry): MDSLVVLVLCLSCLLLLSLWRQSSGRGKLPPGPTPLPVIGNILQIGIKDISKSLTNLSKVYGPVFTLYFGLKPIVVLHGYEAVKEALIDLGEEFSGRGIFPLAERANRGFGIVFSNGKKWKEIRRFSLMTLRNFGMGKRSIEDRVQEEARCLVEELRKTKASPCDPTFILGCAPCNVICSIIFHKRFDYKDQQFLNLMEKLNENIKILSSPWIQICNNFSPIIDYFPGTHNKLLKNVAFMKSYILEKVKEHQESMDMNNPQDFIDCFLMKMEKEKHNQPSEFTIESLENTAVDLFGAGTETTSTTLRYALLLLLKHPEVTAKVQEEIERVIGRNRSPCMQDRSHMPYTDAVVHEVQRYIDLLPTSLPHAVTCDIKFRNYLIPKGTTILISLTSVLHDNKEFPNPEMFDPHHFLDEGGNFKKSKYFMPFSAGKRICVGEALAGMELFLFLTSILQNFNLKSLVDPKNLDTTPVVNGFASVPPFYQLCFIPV
Data set [12] in a line: Half life in simulated intestinal fluid at 2 uM by LC-MS analysis. It counts as physicochemical. Put shortly:
as §1

A short description of data set [13]: Solubility of the compound in aqueous buffer at pH 7. It counts as physicochemical. In outline:
(§2)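 Compound was stirred in water, 60 mM citrate buffer pH 4 or 70 mM phosphate buffer pH 7 at 300 rpm, 25 °C, for 24 h. The mixture was filtered, and the filtrate concentration was measured by HPLC-UV at 250 nm against a calibration curve.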

Data set [14] has as its target T2, Prostaglandin D2 receptor 2. The data set can be described thus: Antagonist activity at CRTH2 receptor in human eosinophils assessed as inhibition of PGD2-induced cell shape change incubated for 1 hr prior to PGD2 induction measured after 5 mins by FACS flow cytometric analysis in presence of human plasma. As to conditions: in the assay text read “incubated for 10 mins” for “incubated for 1 hr”. Put shortly: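 Polymorphonuclear cells isolated from healthy-donor blood on a Polymorphprep gradient (500g, 30 min), erythrocytes lysed hypotonically. Cells stained 1 h with CD49d-APC, mixed with human plasma, preincubated with antagonist, then stimulated with 15 nM PGD2 for 5 min at 37 °C. Fixed in cold 1% paraformaldehyde. Eosinophils gated by CD49d/SSC; activation read as % cells with raised forward scatter.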

The target is the same in data set [15]. The data set can be described thus: Displacement of [3H]PGD2 from recombinant human CRTH2 receptor expressed in HEK293 cell membranes after 90 mins by scintillation counting analysis. Put shortly:
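Membranes from HEK293 cells expressing hCRTH2 (80 μg protein/well) in Tris pH 7.4 buffer with NaCl, EDTA, 0.1% BSA were incubated with 2.5 nM [3H]PGD2 for 90 min at room temperature. Nonspecific binding was defined with 10 μM PGD2. Samples were filtered on PEI-soaked GF/C and read by scintillation counting.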
Background: Loss of bound radioactivity is the signal in a displacement assay; it reports binding, not function.

The nature of data set [16]: Solubility of the compound in aqueous buffer at pH 4. It counts as physicochemical. In outline: as §2
Data set [17] has as its target Cytochrome P450 2D6 (Homo sapiens, UniProt P10635). The data set can be described thus: Inhibition of CYP2D6 in human liver microsomes assessed as dextromethorphan O-demethylation by LC-MS/MS analysis. It counts as ADME, Microsome.
Data set [18] deals with T3, Prostaglandin D2 receptor (Homo sapiens, UniProt Q13258).
T3 sequence (Q13258 whole entry): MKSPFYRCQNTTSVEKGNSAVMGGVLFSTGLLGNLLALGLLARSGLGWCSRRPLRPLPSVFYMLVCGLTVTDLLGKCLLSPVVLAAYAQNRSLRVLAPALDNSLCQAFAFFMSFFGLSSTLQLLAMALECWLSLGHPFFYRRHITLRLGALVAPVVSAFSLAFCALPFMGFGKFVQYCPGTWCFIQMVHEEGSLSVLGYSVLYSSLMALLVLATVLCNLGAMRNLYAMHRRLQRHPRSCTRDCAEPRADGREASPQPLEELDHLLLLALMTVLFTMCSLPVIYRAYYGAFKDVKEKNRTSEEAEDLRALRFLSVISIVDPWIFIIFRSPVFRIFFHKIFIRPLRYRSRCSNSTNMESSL
The data set can be described thus: Displacement of [3H]PGD2 from recombinant human prostanoid DP1 receptor expressed in CHO cells after 90 mins by scintillation counting analysis. It counts as cell-based. In outline: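 Competitive binding with CHO cells stably expressing high levels of recombinant hDP1, using [3H]PGD2 as ligand; IC50 reported.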

For data set [19], the target named is Cytochrome P450 3A4 (Homo sapiens, UniProt P08684). The data set can be described thus: Inhibition of CYP3A4 in human liver microsomes assessed as midazolam-1'-hydroxylation by LC-MS/MS analysis. It counts as ADME, Microsome.
Sequence of Cytochrome P450 3A4 (P08684 whole entry): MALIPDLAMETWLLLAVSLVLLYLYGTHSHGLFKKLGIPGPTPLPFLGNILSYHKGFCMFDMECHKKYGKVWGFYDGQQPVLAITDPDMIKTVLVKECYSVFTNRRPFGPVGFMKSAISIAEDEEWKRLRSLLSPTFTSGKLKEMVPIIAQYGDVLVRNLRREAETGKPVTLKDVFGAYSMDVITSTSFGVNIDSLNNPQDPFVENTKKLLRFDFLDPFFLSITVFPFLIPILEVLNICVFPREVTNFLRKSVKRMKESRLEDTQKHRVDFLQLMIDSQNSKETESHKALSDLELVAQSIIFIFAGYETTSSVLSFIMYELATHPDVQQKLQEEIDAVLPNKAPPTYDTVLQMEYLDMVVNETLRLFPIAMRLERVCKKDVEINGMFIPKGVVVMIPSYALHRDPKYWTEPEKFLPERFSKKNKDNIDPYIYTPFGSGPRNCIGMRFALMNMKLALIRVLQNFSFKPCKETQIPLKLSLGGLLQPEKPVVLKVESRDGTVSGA

Sequence of Cytochrome P450 2D6 (P10635 whole entry): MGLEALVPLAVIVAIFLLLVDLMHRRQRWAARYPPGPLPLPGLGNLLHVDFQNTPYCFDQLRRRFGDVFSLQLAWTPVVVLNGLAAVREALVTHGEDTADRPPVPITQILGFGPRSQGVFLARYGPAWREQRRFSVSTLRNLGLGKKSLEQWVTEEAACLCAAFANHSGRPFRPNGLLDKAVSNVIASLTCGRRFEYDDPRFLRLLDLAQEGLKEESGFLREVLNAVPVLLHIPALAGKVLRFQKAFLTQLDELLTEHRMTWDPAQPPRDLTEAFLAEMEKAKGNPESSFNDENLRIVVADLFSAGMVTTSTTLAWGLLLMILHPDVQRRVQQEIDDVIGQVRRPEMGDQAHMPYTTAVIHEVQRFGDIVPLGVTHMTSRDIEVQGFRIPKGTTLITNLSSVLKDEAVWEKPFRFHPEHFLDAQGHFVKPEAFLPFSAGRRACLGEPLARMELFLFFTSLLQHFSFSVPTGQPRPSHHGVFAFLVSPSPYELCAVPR

On to `O=C(O)Cn1c2c(c3ccccc31)CN(C(=O)c1ccccc1)CC2`, for which, in [1], the inhibition entry is “Active”. Moreover, the logD (usually the decadic logarithm of the distribution of all forms, ionised or not, between an organic phase and buffer at a given pH) in [2] is -1.2. Also, the microsomal CLint at 1 µM in data set [3] was 5 µL/min/mg; in data set [5], less than 4 µL/min/mg. Besides, the hepatocyte CLint at 1 µM in data set [4] was found to be 0.9 µL/min/1e6 cells. Besides, the IC50 (commonly the concentration that gives 50% inhibition) in [6] is 0.11 µM; in [11], 15 µM. Moreover, the half-life in [7] and in data set [10] was more than 4 h in each case. Also, the AUClast in data set [8] is 6300 ng·h/mL. For the same molecule, the half-life at 2 µM in data set [9] was more than 1 h; in data set [12] it was more than 4 h.

For `O=C(O)Cn1c2c(c3cc(F)ccc31)CN(C(=O)c1cccc(Cl)c1)CC2`, the solubility (in general, the dissolved amount per volume that the medium holds) in [13] amounted to 1000 µg/mL (≈ 2590 µM); in data set [16] it was 140 µg/mL (≈ 362 µM). Also, the logD in [2] was -0.3. Moreover, the microsomal CLint at 1 µM in data set [3] and in data set [5] was less than 4 µL/min/mg throughout. In data set [4], the hepatocyte CLint at 1 µM came out at 1.9 µL/min/1e6 cells. Besides, the IC50 in data set [14] is 0.06 µM; in data set [15], 0.009 µM; in data set [17], more than 50 µM; in data set [18], more than 10 µM; in data set [19], more than 50 µM; in [11], more than 50 µM. Moreover, the half-life in data set [7] and in data set [10] was more than 4 h in each case. For the same molecule, the AUClast in data set [8] turned out to be 6450 ng·h/mL. Besides, the results for the half-life at 2 µM in data set [9] and in data set [12] were more than 1 h and more than 4 h, respectively.

In the case of `O=C(O)Cn1c2c(c3cc(F)ccc31)CN(C(=O)c1cccs1)CC2`, the values for the solubility in data set [13] and in [16] were 930 µg/mL (≈ 2590 µM) and 80 µg/mL (≈ 223 µM), respectively. For the same molecule, the inhibition entry in [1] was “Active”. The molecule also showed a logD in data set [2] of 0.2. For the same molecule, the microsomal CLint at 1 µM was less than 4 µL/min/mg in data set [3] and 8 µL/min/mg in data set [5]. Moreover, the hepatocyte CLint at 1 µM in data set [4] is 2.1 µL/min/1e6 cells. The IC50 is 0.034 µM in data set [14]; 0.004 µM in data set [15]; more than 50 µM in [17]; more than 10 µM in data set [18]; more than 50 µM in data set [19]; 43 µM in [11]. For the same molecule, the half-life in [7] and in data set [10] was more than 4 h each time. Moreover, the AUClast in [8] came to 244 ng·h/mL. Moreover, the half-life at 2 µM is more than 1 h in data set [9] and more than 4 h in data set [12].

Regarding `O=C(O)Cn1c2c(c3ccccc31)CN(C(=O)c1cccc3ccccc13)CC2`, the solubility in data set [13] was found to be 830 µg/mL (≈ 2160 µM); in [16], 90 µg/mL (≈ 234 µM). Also, the logD in [2] came out at 0.2. Moreover, the microsomal CLint at 1 µM in [3] was less than 4 µL/min/mg; in [5] it was 36 µL/min/mg. In [4], the hepatocyte CLint at 1 µM turned out to be 1.5 µL/min/1e6 cells. Besides, the IC50 was 1.12 µM in data set [6]; 0.009 µM in data set [15]; more than 50 µM in [17]; 0.78 µM in data set [18]; more than 50 µM in [19]; 40 µM in data set [11]. For the same molecule, the half-life in data set [7] and in data set [10] was more than 4 h throughout. In addition, the AUClast in data set [8] stood at 57300 ng·h/mL. The half-life at 2 µM in [9] was more than 1 h; in data set [12], more than 4 h.

Values taken from ChEMBL document CHEMBL2385063, “Identification of 2-(2-(1-naphthoyl)-8-fluoro-3,4-dihydro-1H-pyrido[4,3-b]indol-5(2H)-yl)acetic acid (setipiprant/ACT-129968), a potent, selective, and orally bioavailable chemoattractant receptor-homologous molecule expressed on Th2 cells (CRTH2) antagonist” (J Med Chem, 2013).
